Laboratory results published in ChEMBL document CHEMBL4814038, “Discovery of sertraline and its derivatives able to combat drug-resistant gastric cancer cell via inducing apoptosis” (Bioorg Med Chem Lett, 2021).
Calls of active or inactive are those of the source. The rule behind the calls is not given here.

Tests used:
[1] = Effect on PI3K/AKT/mTOR signaling pathway in human SGC-7901 cells assessed as reduction in phosphorylated PI3K expression at 3 to 6 uM by Western blotting analysis; assay type: cell-based; settings: filed as modulator, dose 3-6 µM
Outline: (§1)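 SGC-7901/DDP cells given DDP (15 μM) alone or with compound at 8 and 16 μM (parent) or 3 and 6 μM (derivatives). PI3K, Akt, mTOR and their phosphorylated forms detected by Western blotting.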

[2] = Effect on PI3K/AKT/mTOR signaling pathway in human SGC-7901 cells assessed as reduction in phosphorylated mTOR expression at 3 to 6 uM by Western blotting analysis; assay type: cell-based; settings: filed as modulator, dose 3-6 µM; outline: as §1
SGC-7901 [3] = assay: Induction of cell cycle arrest in human SGC-7901 cells assessed as accumulation at G0/G1 phase at 3 to 6 uM by flow cytometry analysis; assay type: functional, cell-based; settings: dose 3-6 µM
Outline: (§2)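 SGC-7901/DDP cells exposed to DDP (15 μM) with compound at 8 and 16 μM (parent) or 3 and 6 μM (derivatives). Cell-cycle distribution measured by flow cytometry, with G0/G1 fraction scored.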

SGC-7901 [4] = assay: Antiproliferative activity against cisplatin resistant human SGC-7901 cells assessed as sensitizing activity at 20 uM in presence of cisplatin; assay type: functional, cell-based
Outline: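 Cisplatin-resistant SGC-7901/DDP cells treated with each compound at 20 μM in combination with DDP (15 μM). Sensitizing effect read as inhibition of proliferation.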

[5] = Effect on PI3K/AKT/mTOR signaling pathway in human SGC-7901 cells assessed as change in total PI3K expression at 3 to 6 uM by Western blotting analysis; assay type: cell-based; settings: dose 3-6 µM; outline: as §1
SGC-7901 [6] = assay: Induction of apoptosis in human SGC-7901 cells assessed as necrotic cells at 3 uM by FITC/PI staining based flow cytometry analysis (reference value: 0.068 %); assay type: functional
SGC-7901 [7] = assay: Antiproliferative activity against cisplatin resistant human SGC-7901 cells assessed as sensitizing activity in presence of cisplatin; assay type: functional, cell-based
Outline: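 Cisplatin-resistant SGC-7901/DDP cells co-treated with DDP (15 μM) and compound over 1.0, 2.0, 4.0, 8.0, 12, 16, 20, 24 μM. IC50 derived from inhibition of proliferation.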

SGC-7901 [8] = assay: Induction of apoptosis in human SGC-7901 cells assessed as early apoptotic cells at 3 uM by FITC/PI staining based flow cytometry analysis (reference value: 3.06 %); assay type: functional
SGC-7901 [9] = assay: Induction of apoptosis in human SGC-7901 cells assessed as viable cells at 3 uM by FITC/PI staining based flow cytometry analysis (reference value: 94.3 %); assay type: functional; settings: read-out: Activity
SGC-7901 [10] = assay: Induction of apoptosis in human SGC-7901 cells assessed as upregulation of cleaved caspase 3 expression level by Western blotting analysis; assay type: functional, cell-based; settings: dose 3-6 µM
[11] = Effect on PI3K/AKT/mTOR signaling pathway in human SGC-7901 cells assessed as change in total mTOR expression at 3 to 6 uM by Western blotting analysis; assay type: cell-based; settings: dose 3-6 µM; outline: as §1
SGC-7901 [12] = assay: Induction of apoptosis in human SGC-7901 cells assessed as late apoptotic cells at 3 uM by FITC/PI staining based flow cytometry analysis (reference value: 2.56 %); assay type: functional
[13] = Effect on PI3K/AKT/mTOR signaling pathway in human SGC-7901 cells assessed as reduction in phosphorylated AKT expression at 3 to 6 uM by Western blotting analysis; assay type: cell-based; settings: filed as modulator, dose 3-6 µM; outline: as §1
[14] = Effect on PI3K/AKT/mTOR signaling pathway in human SGC-7901 cells assessed as change in total AKT expression at 3 to 6 uM by Western blotting analysis; assay type: cell-based; settings: dose 3-6 µM; outline: as §1
SGC-7901 [15] = assay: Induction of cell cycle arrest in human SGC-7901 cells assessed as accumulation at G0/G1 phase at 8 to 16 uM by flow cytometry analysis; assay type: functional, cell-based; settings: dose 8-16 µM; outline: as §2
SGC-7901 [16] = assay: Induction of apoptosis in human SGC-7901 cells assessed as early apoptotic cells at 8 uM by FITC/PI staining based flow cytometry analysis (reference value: 3.06 %); assay type: functional
SGC-7901 [17] = assay: Induction of apoptosis in human SGC-7901 cells assessed as late apoptotic cells at 8 uM by FITC/PI staining based flow cytometry analysis (reference value: 2.56 %); assay type: functional
SGC-7901 [18] = assay: Induction of apoptosis in human SGC-7901 cells assessed as necrotic cells at 8 uM by FITC/PI staining based flow cytometry analysis (reference value: 0.068 %); assay type: functional
[19] = Effect on PI3K/AKT/mTOR signaling pathway in human SGC-7901 cells assessed as change in total PI3K expression at 8 to 16 uM by Western blotting analysis; assay type: cell-based; settings: dose 8-16 µM; outline: as §1
[20] = Effect on PI3K/AKT/mTOR signaling pathway in human SGC-7901 cells assessed as change in total mTOR expression at 8 to 16 uM by Western blotting analysis; assay type: cell-based; settings: dose 8-16 µM; outline: as §1
[21] = Effect on PI3K/AKT/mTOR signaling pathway in human SGC-7901 cells assessed as reduction in phosphorylated PI3K expression at 8 to 16 uM by Western blotting analysis; assay type: cell-based; settings: filed as modulator, dose 8-16 µM; outline: as §1
[22] = Effect on PI3K/AKT/mTOR signaling pathway in human SGC-7901 cells assessed as reduction in phosphorylated mTOR expression at 8 to 16 uM by Western blotting analysis; assay type: cell-based; settings: filed as modulator, dose 8-16 µM; outline: as §1
[23] = Effect on PI3K/AKT/mTOR signaling pathway in human SGC-7901 cells assessed as reduction in phosphorylated AKT expression at 8 to 16 uM by Western blotting analysis; assay type: cell-based; settings: filed as modulator, dose 8-16 µM; outline: as §1
[24] = Effect on PI3K/AKT/mTOR signaling pathway in human SGC-7901 cells assessed as change in total AKT expression at 8 to 16 uM by Western blotting analysis; assay type: cell-based; settings: dose 8-16 µM; outline: as §1
SGC-7901 [25] = assay: Induction of apoptosis in human SGC-7901 cells assessed as viable cells at 8 uM by FITC/PI staining based flow cytometry analysis (reference value: 94.3 %); assay type: functional; settings: read-out: Activity

For NCCCCN[C@@H]1CC[C@@H](c2ccc(Cl)c(Cl)c2)c2ccccc21 (relative stereo), which Activity [1] is on record?
Its Activity is “Active”.

What about the Activity [2] of the same compound?
Its Activity is “Active”.

What about the Activity (SGC-7901 [3]) of the same compound?
The Activity was “Active”.

And the Activity (SGC-7901 [4])?
Its Activity is “Active”.

What about the Activity [5] of the same compound?
Its Activity is “inactive”.

What about the Activity (SGC-7901 [6]) of the same compound?
Its Activity is 14.1%.

What about the IC50 (SGC-7901 [7]) of the same compound?
Its IC50 is 6.28 µM.

What about the Activity (SGC-7901 [8]) of the same compound?
Its Activity is 2.67%.

What about the viability at 3 µM (SGC-7901 [9]) of the same compound?
The viability at 3 µM was 30.7%.

And the Activity (SGC-7901 [10])?
The Activity was “Dose-Dependent Effect”.

And the Activity [11]?
The Activity was “inactive”.

And the Activity (SGC-7901 [12])?
Its Activity is 44.6%.

And the Activity [13]?
The Activity was “Active”.

Which Activity (SGC-7901 [4]) does the source give for N[C@H]1CC[C@H](c2ccc(Cl)c(Cl)c2)c2ccccc21 (relative stereo) here?
The Activity was “inactive”.

For Clc1ccc([C@@H]2CC[C@@H](NCc3ccc4c(c3)OCO4)c3ccccc32)cc1Cl, which Activity (SGC-7901 [4]) is on record?
The Activity was “inactive”.

For Clc1ccc(CN[C@@H]2CC[C@@H](c3ccc(Cl)c(Cl)c3)c3ccccc32)cc1Cl (relative stereo), which Activity (SGC-7901 [4]) is on record?
The Activity was “inactive”.

With Clc1ccc([C@@H]2CC[C@@H](NCc3cccc4ccccc34)c3ccccc32)cc1Cl (relative stereo) as the compound, how does the Activity (SGC-7901 [4]) read?
Its Activity is “inactive”.

Which Activity (SGC-7901 [4]) does the source give for FC(F)(F)c1cccc(CN[C@@H]2CC[C@@H](c3ccc(Cl)c(Cl)c3)c3ccccc32)c1 (relative stereo) here?
The Activity was “inactive”.

With COc1ccc(CN[C@@H]2CC[C@@H](c3ccc(Cl)c(Cl)c3)c3ccccc32)cc1 (relative stereo) as the compound, how does the Activity (SGC-7901 [4]) read?
The Activity was “Active”.

Which Activity (SGC-7901 [4]) does the source give for Cc1ccc(CN[C@@H]2CC[C@@H](c3ccc(Cl)c(Cl)c3)c3ccccc32)cc1 (relative stereo) here?
The Activity was “inactive”.

Which Activity (SGC-7901 [4]) does the source give for O=C(CCCCl)N[C@H]1CC[C@H](c2ccc(Cl)c(Cl)c2)c2ccccc21 here?
The Activity was “inactive”.

For CC(C)(C)OC(=O)N1CCN(CCN[C@@H]2CC[C@@H](c3ccc(Cl)c(Cl)c3)c3ccccc32)CC1 (relative stereo), which IC50 (SGC-7901 [7]) is on record?
Its IC50 is 17.1 µM.

With CC(=O)N[C@H]1CC[C@H](c2ccc(Cl)c(Cl)c2)c2ccccc21 (relative stereo) as the compound, how does the Activity (SGC-7901 [4]) read?
The Activity was “inactive”.

Which Activity (SGC-7901 [4]) does the source give for N[C@@H]1CC[C@H](c2ccc(Cl)c(Cl)c2)c2ccccc21 (relative stereo) here?
The Activity was “inactive”.

With NCCCCCCN[C@@H]1CC[C@H](c2ccc(Cl)c(Cl)c2)c2ccccc21 (relative stereo) as the compound, how does the Activity (SGC-7901 [4]) read?
The Activity was “Active”.

And the IC50 (SGC-7901 [7])?
Its IC50 is 18.9 µM.

For COc1ccc(CN[C@@H]2CC[C@@H](c3ccc(Cl)c(Cl)c3)c3ccccc32)cc1OC (relative stereo), which Activity (SGC-7901 [4]) is on record?
The Activity was “inactive”.

Which results are given for Clc1ccc([C@H]2CC[C@H](NCCN3CCNCC3)c3ccccc32)cc1Cl (relative stereo)?
Activity [1]: Active; Activity [2]: Active; Activity (SGC-7901 [3]): Active; Activity (SGC-7901 [4]): Active; Activity (SGC-7901 [6]): 20.3%; Activity [14]: inactive; IC50 (SGC-7901 [7]): 5.2 µM; Activity (SGC-7901 [8]): 4.06%; viability at 3 µM (SGC-7901 [9]): 34.5%; Activity (SGC-7901 [10]): Dose-Dependent Effect; Activity [11]: inactive; Activity (SGC-7901 [12]): 41%; Activity [13]: Active

For Clc1ccc([C@@H]2CC[C@@H](NCc3ccccc3)c3ccccc32)cc1Cl (relative stereo), which Activity (SGC-7901 [4]) is on record?
The Activity was “Active”.

With CCCCN[C@@H]1CC[C@@H](c2ccc(Cl)c(Cl)c2)c2ccccc21 (relative stereo) as the compound, how does the Activity (SGC-7901 [4]) read?
Its Activity is “Active”.

For CN[C@H]1CC[C@@H](c2ccc(Cl)c(Cl)c2)c2ccccc21 [SERTRALINE], which Activity [1] is on record?
The Activity was “Active”.

And the Activity [2]?
The Activity was “Active”.

And the Activity (SGC-7901 [15])?
Its Activity is “Active”.

And the Activity (SGC-7901 [16])?
Its Activity is 4.21%.

And the Activity (SGC-7901 [17])?
The Activity was 20.9%.

And the Activity (SGC-7901 [18])?
The Activity was 19.7%.

And the Activity [19]?
The Activity was “inactive”.

And the Activity [20]?
Its Activity is “inactive”.

And the IC50 (SGC-7901 [7])?
The IC50 was 18.7 µM.

What about the Activity (SGC-7901 [10]) of the same compound?
Its Activity is “Dose-Dependent Effect”.

And the Activity [21]?
Its Activity is “Active”.

And the Activity [22]?
The Activity was “Active”.

What about the Activity [23] of the same compound?
Its Activity is “Active”.

And the Activity [13]?
The Activity was “Active”.

What about the Activity [24] of the same compound?
The Activity was “inactive”.

And the viability at 8 µM (SGC-7901 [25])?
Its viability at 8 µM is 55.2%.

Which Activity (SGC-7901 [4]) does the source give for NCCCCCCN[C@@H]1CC[C@@H](c2ccc(Cl)c(Cl)c2)c2ccccc21 (relative stereo) here?
The Activity was “Active”.

What about the IC50 (SGC-7901 [7]) of the same compound?
Its IC50 is 11.1 µM.

For NCCN[C@@H]1CC[C@H](c2ccc(Cl)c(Cl)c2)c2ccccc21 (relative stereo), which Activity (SGC-7901 [4]) is on record?
The Activity was “Active”.

What about the IC50 (SGC-7901 [7]) of the same compound?
The IC50 was 10.7 µM.

With NCCCCN[C@@H]1CC[C@H](c2ccc(Cl)c(Cl)c2)c2ccccc21 (relative stereo) as the compound, how does the Activity (SGC-7901 [4]) read?
The Activity was “Active”.

What about the IC50 (SGC-7901 [7]) of the same compound?
The IC50 was 6.3 µM.

For NCCN[C@@H]1CC[C@@H](c2ccc(Cl)c(Cl)c2)c2ccccc21 (relative stereo), which Activity (SGC-7901 [4]) is on record?
Its Activity is “Active”.

And the IC50 (SGC-7901 [7])?
The IC50 was 11 µM.

Which Activity (SGC-7901 [4]) does the source give for COc1cccc(CN[C@@H]2CC[C@@H](c3ccc(Cl)c(Cl)c3)c3ccccc32)c1 (relative stereo) here?
The Activity was “inactive”.
